# V1aR counter – agonists of human V1a receptor, primary screen, counter-screen for OXTR agonist project, fluorescence, CHO-V1R cells | activation, % at 3 µM | 0.25% of 320,000 active | Fluo-8 calcium fluorescence, agonist mode; 0% DMSO, 100% 3 nM vasopressin | Vasopressin V1a receptor (Homo sapiens), P37288;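 active means activation above the mean activation of all tested compounds plus 3 SD, per screening run, cut at about 20% in these data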;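 further: signal is peak over basal fluorescence ratio across a 100 second FLIPR read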
# TRPN1 ag – zebrafish TRPN1 channel agonists, primary screen, cell-based, HEK293, calcium fluorescence; 0.18% of 220,000 active; activation, % at 3 µM; HEK293 zebrafish TRPN1-YFP, Fluo-8 calcium fluorescence; 100% = response to 87 µM carbachol; AID 1424, 2008;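 active means activation above its plate's cutoff, the mean activation of test wells on that plate plus 3 SD, cut at about 19% in these data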;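 further: 0% = DMSO alone and 100% = 87 µM carbachol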
#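 System: zebrafish TRPN1-YFP in HEK293 cells / Dosing: 3 µM single point / Timing: dye loading 1 h at 37 °C, then 30 min room temperature / Signal: Fluo-8 calcium fluorescence, excitation 470-495 nm, emission 515-575 nm / Read-out basis: percent activation from peak over basal fluorescence ratio, control-normalized / Control set: high carbachol 87 µM, low DMSO alone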
# CRFR2-BP ag – agonists of CRF-BP/CRF-R2 complex, primary screen, cell-based, HEK293, calcium dye fluorescence, uHTS | 0.46% of 350,000 active | CRF-binding protein / CRF receptor 2 complex (human) | calcium dye fluorescence (FLIPR); percent of saturating CRF peptide response | activation, % at 13.2 µM;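 active means activation of at least 50%, plus an integration ratio under a set limit after plate pattern correction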;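 further: plate controls were neutral control wells without compound for no effect and CRF at EC100 for full effect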
# OXTR potentiator – human OXTR potentiators, primary screen, fluorescence, CHO-OTR cells, Fluo-8 calcium; Oxytocin receptor (Homo sapiens), P30559; Fluo-8 calcium fluorescence, potentiator mode; 0% = oxytocin EC15, 100% = EC100; activation, % at 3 µM; 0.061% of 320,000 active; AID 2445, 2010;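 active means activation above that plate's cutoff, the mean activation of tested compounds plus 3 SD, cut at about 6.6% in these data, passing the limit was not always enough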;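 further: 100% uses oxytocin at 75 nM as the full agonist control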
#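 Assay system: CHO cell line stably expressing human OTR. Reagent: EC15 oxytocin agonist. Dosing: single dose, 3.0 µM nominal final compound concentration. Timing: compound 6 min at room temperature before oxytocin, 100 s read. Signal: kinetic Fluo-8 calcium fluorescence. Controls: oxytocin EC15 low and EC100 high.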
# TRPML3 agonist – human TRPML3 channel agonists, primary screen, cell-based, HEK293 TRPML3-YFP, Fluo-8 calcium fluorescence, 3 µM. activation, % at 3 µM. 100% = the carbachol control signal. 0.29% of 220,000 active;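 active means activation above its plate's cutoff, the mean activation of the plate's test wells plus 3 SD, cut at about 12% in these data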;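 further: 0% = DMSO only wells and 100% = carbachol wells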
# Target sequence (Q8TDD5 whole entry, looked up): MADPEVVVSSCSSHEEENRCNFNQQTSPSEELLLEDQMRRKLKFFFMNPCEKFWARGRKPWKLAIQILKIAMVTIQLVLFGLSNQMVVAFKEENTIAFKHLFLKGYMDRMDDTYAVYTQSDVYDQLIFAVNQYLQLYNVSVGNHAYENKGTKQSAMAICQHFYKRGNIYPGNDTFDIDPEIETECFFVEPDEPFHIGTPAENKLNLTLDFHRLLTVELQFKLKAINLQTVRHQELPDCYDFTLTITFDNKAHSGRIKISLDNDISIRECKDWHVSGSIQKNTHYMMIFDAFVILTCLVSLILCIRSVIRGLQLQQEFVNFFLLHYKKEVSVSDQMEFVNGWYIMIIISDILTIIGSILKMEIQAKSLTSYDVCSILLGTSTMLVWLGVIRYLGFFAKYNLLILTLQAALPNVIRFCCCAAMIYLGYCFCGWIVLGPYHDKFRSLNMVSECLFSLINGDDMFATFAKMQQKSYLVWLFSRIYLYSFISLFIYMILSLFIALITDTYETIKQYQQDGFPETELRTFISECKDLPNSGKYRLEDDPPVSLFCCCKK
#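 Test system: TRPML3-YFP stable HEK293 cells. Doses: single point at 3 µM. Incubation: dye loading 1 h 37 °C then 30 min ambient, 125 s read. Signal: Fluo-8 calcium dye fluorescence, ex 470-495, em 515-575 nm. Measure: percent activation from peak-to-basal fluorescence ratio, scaled between DMSO and carbachol.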
# OXTR ag – human OXTR agonists, primary screen, fluorescence, CHO-OTR cells, Fluo-8 calcium; Oxytocin receptor (Homo sapiens), P30559; Fluo-8 calcium fluorescence; normalized: DMSO 0%, oxytocin 100%; activation, % at 3 µM; 0.32% of 320,000 active; AID 2435, 2010;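 active means activation above the mean of all tested compounds plus 3 SD, cutoff set per screening run, cut at about 20% in these data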;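 further: peak over basal fluorescence ratio from a 100 s FLIPR kinetic read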
# TRPN1 counter – zebrafish TRPN1 channel agonists, counter-screen for TRPML3 agonist project, cell-based, HEK293 TRPN1-YFP, Fluo-8 calcium. shares compounds with TRPML3 agonist. Fluo-8 calcium fluorescence; scaled: carbachol wells 100%, DMSO wells 0%. activation, % at 3 µM. 10% of 310 active. AID 1525, 2009;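 active means mean activation over replicates above a set limit taken from the earlier TRPN1 channel primary screen, cut at about 19% in these data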;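 further: 100% = carbachol and 0% = 0.3% DMSO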
# TRPML3 confirm – human TRPML3 channel agonists, confirmation, cell-based, HEK293 TRPML3-YFP, Fluo-8 calcium, triplicate; activation, % at 3 µM; AID 1526, 2009; 80% of 310 active; Fluo-8 calcium fluorescence; 100% set by carbachol, 0% by DMSO; shares compounds with TRPML3 agonist;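 active means activation above a set limit derived from the earlier primary screen, cut at about 12% in these data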
# Starred values were filed as active, the others as inactive; · = not tested or not shown. An excerpt weighted towards active compounds, which were near 0.83% of everything screened.
SMILES,V1aR counter,TRPN1 ag,CRFR2-BP ag,OXTR potentiator,TRPML3 agonist,OXTR ag,TRPN1 counter,TRPML3 confirm
COC(=O)c1c(NC(=O)COC(=O)[C@@H](NS(=O)(=O)c2ccc(C)cc2)C(C)C)sc2c1CCC2,-1,0,1,-10,29*,-3,-1,50*
O=S(=O)(Nc1ccccc1N1CCCCC1)c1ccc(F)cc1F,-1,-3,0,7,16*,-2,-3,11
CCOc1ccc(S(=O)(=O)NC(C)(C)C)cc1-c1nc2c(C(C)(C)C)nn(C)c2c(=O)[nH]1,1,-1,-1,-8,24*,-1,2,147*
COc1ccc(N(CC(=O)N2CCCCC2)S(=O)(=O)c2ccccc2)c(OC)c1,0,1,-1,-9,71*,0,2,121*
COc1ccc(C(=O)COC(=O)C2COc3ccccc3O2)c(OC)c1 (configuration not stated),·,·,-2,·,·,·,·,·
CCOc1ccc(NC(=O)Cc2ccc(NC3=NC4CS(=O)(=O)CC4S3)cc2)cc1 (configuration not stated),-1,·,4,-8,·,-1,·,·
CCOC(=O)C(C)(C)N(Cc1cccc(C)c1)S(=O)(=O)c1cccc([N+](=O)[O-])c1,0,-2,-1,-8,12*,-1,-1,36*
O=C(O)c1ccc2c3c(cccc13)C(=O)N(c1ccccc1)C2=O,2,0,4,1,1,1,·,·
C#CCN1C(C)=CC(=O)[C@@H](O)[C@H]1c1ccccc1Br,·,·,-1,·,·,·,·,·
COc1ccc(NS(=O)(=O)c2ccc(C(=O)N(C)Cc3ccc(C)o3)cc2)cc1,27*,·,9,-11,·,27*,·,·
O=C(/C=C/c1ccc(F)cc1)NC(=S)Nc1ccccc1O,·,·,-1,·,·,·,·,·
O=C(NC(=S)Nc1ccccc1N1CCCCC1)c1ccc(-c2cccc([N+](=O)[O-])c2)o1,0,1,1,-1,0,-1,·,·
CS(=O)(=O)Nc1cccc(C2=NN(C(=O)c3cccc([N+](=O)[O-])c3)C(c3cccs3)C2)c1 (configuration not stated),1,·,0,-13,·,0,·,·
O=C(CN1CCN(S(=O)(=O)c2ccc(F)cc2)CC1)Nc1ccc(Cl)c(C(F)(F)F)c1,13,1,6,-22,15*,12,4,43*
COc1ccc(NC(=O)CSc2nnc(N)s2)cc1S(=O)(=O)N1CCCCC1,1,·,-2,-3,·,0,·,·
O=C1c2ccccc2-c2onc3ccc(N4CCCC4)c1c23,·,18,83*,·,14*,·,51*,39*
CC1CCN(S(=O)(=O)c2ccc3ccccc3c2)CC1,-1,0,1,-18,22*,-2,0,43*
Cc1ccc(C2C(C#N)=C(N)SC(N)=C2C#N)c(C)c1,21*,6,133*,-24,2,20*,·,·
Cn1c(=O)c(C(=O)NNC(=O)c2ccccc2Br)c(O)c2ccccc21,2,·,0,-5,·,0,·,·
Cn1cc(/C=C2\SC(=S)N(NC(=O)c3cccc(Cl)c3)C2=O)c2ccccc21,·,3,36,·,1,·,·,·
CCOCCCNC(=O)c1cn(CC)c2ccc(S(=O)(=O)N3CCCC3)cc2c1=O,1,·,1,3,·,0,·,·
C[C@H](CO)N1C[C@H](C)[C@@H](CN(C)S(=O)(=O)c2cn(C)cn2)Oc2c(NS(=O)(=O)c3ccc(F)cc3)cccc2C1=O,1,·,-1,-6,·,0,·,·
CSc1ccccc1NC(=O)C(C)N(C)CC(=O)N1CCN(Cc2ccccc2)CC1 (configuration not stated),·,·,-2,·,·,·,·,·
COC(=O)c1c(C(=O)OC)c2c(-c3ccccc3)cc3cccc1n32,·,·,1,·,·,·,·,·
CN(CC(=O)O/N=C(\N)c1ccc([N+](=O)[O-])cc1)S(=O)(=O)c1ccccc1,6,1,6,-8,8,5,·,·
SMILES,V1aR counter,TRPN1 ag,CRFR2-BP ag,OXTR potentiator,TRPML3 agonist,OXTR ag,TRPN1 counter,TRPML3 confirm
COc1cc(NC(=O)CN2CCN(CC(=O)Nc3ccccc3OC)CC2)cc(OC)c1,-1,·,-3,3,·,1,·,·
COc1ccc([C@H]2CC(=O)C=C(c3cc(Br)ccc3OC)C2)cc1,0,·,2,-4,·,0,·,·
CCOC(=O)CC1C(=O)NCCN1C(=O)c1ccc(C)cc1 (configuration not stated),1,·,0,1,·,0,·,·
CCOC(=O)c1c(-c2ccc(C)cc2)csc1NC(=O)/C(C#N)=C/c1ccc(O)c(OC)c1,·,2,195*,·,1,·,·,·
CCC(C)N(C(=O)CSc1nnc2ccccn12)C1CCS(=O)(=O)C1 (configuration not stated),·,·,0,·,·,·,·,·
CCN(CC(=O)Nc1ccc(NC(C)=O)cc1)C(=O)c1cc([N+](=O)[O-])ccc1Sc1ccc(Cl)cc1,·,·,0,·,·,·,·,·
COC(=O)c1ccc(/C=C(\C#N)c2nc3ccccc3s2)cc1,24*,14,3,-9,14*,30*,1,1
C=CCOc1ccc2c(c1)c(S(=O)(=O)c1ccc(C)cc1)cn2COC,1,1,0,2,127*,1,0,139*
CC1CCN(S(=O)(=O)c2ccc(C(C)C)cc2)CC1,-1,2,90*,-11,68*,-2,8,118*
Cc1onc(-c2ccccc2Cl)c1C(=O)Nc1cccc(-c2nc3ncccn3c2C)c1,0,5,0,-3,12*,0,8,13*
CN(C)c1ncc(S(=O)(=O)c2ccccc2)c(-c2ccc(Cl)cc2Cl)n1,0,0,0,-5,58*,-3,-1,82*
S=C1CCC(c2ccc(Cl)cc2)=NN1c1ccccc1,-2,-2,5,-1,16*,-3,-2,9

# Assay outcomes (PubChem BioAssay)
